What was measured:
[1] = Inhibition of bacterial beta-lactamase OXA-48 expressed in Escherichia coli strain BL21Star(DE3)pRARE using nitrocefin as substrate; design: species or system Bacteria
How it was run: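 OXA-48 carried its native signal peptide and was purified from the periplasm. The assay ran at 25 °C in 100 mM sodium phosphate pH 7.0 with 50 mM NaHCO3 and 0.2 mg/mL BSA, against 25 μM nitrocefin. Velocities were taken from the linear range. IC50 came from a nonlinear fit of response versus log inhibitor concentration, with bottom and top fixed from controls.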

[2] = Binding affinity to bacterial His-tagged beta-lactamase OXA-48 expressed in Escherichia coli strain BL21Star(DE3)pRARE by surface plasmon resonance assay; design: species or system Bacteria
How it was run: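 His-tagged OXA-48 amine-coupled to a CM5 chip to around 5000 RU (enzyme at 25 μg/mL in 10 mM MES pH 5.5). Ten dilutions from 400 μM to 10.5 μM were injected for 30 s with 60 s dissociation (300 s for kinetic binders). Sensorgrams were double-referenced. Kd came from a steady-state model with Rmax fixed via a positive control.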

IC50 [1]	pIC50 [1]	SMILES	Kd [2]
360 µM	3.44	COc1cccc(-c2cccc(C(=O)O)c2)c1	226 µM
260 µM	3.59	COC(=O)c1cccc(-c2cccc(C(=O)O)c2)c1	144 µM
800 µM	3.1	O=C(O)c1cccc(-c2cncnc2)c1	900 µM
90 µM	4.05	Cc1ccccc1-c1cccc(C(=O)O)c1	170 µM
330 µM	3.48	Nc1ccc(-c2cccc(C(=O)O)c2)cc1	330 µM
520 µM	3.28	CC(=O)NCCc1ccc(-c2cccc(C(=O)O)c2)cc1	190 µM
36 µM	4.48	O=C(O)c1cccc(-c2ccc(-c3nnn[nH]3)cc2)c1	70 µM
2.9 µM	5.53	CC(=O)Nc1cccc(-c2cc(C(=O)O)cc(-c3cccc(NC(C)=O)c3)c2)c1	20 to 30 µM
110 µM	3.97	O=C(O)c1cccc(-c2cccc(O)c2)c1	110 µM
250 µM	3.6	CC(=O)OCc1cccc(-c2cccc(C(=O)O)c2)c1	140 to 181 µM
100 µM	3.99	CC(=O)Nc1cccc(-c2cc(C(=O)O)cc(-c3ccncc3)c2)c1	70 µM
110 µM	3.95	NCCc1cccc(-c2cccc(C(=O)O)c2)c1	300 µM
150 µM	3.82	COc1ccc(-c2cccc(C(=O)O)c2)cc1	250 µM
500 µM	3.3	Cn1cccc1-c1cccc(C(=O)O)c1	590 µM
380 µM	3.42	CS(=O)(=O)c1ccc(-c2cccc(C(=O)O)c2)cc1	361 µM
260 µM	3.58	NC(=O)c1cccc(-c2cccc(C(=O)O)c2)c1	220 µM
110 µM	3.98	O=C(O)c1cccc(-c2ccc3ccccc3c2)c1	400 µM
130 µM	3.89	O=C(O)c1cccc(-c2ccccc2F)c1	170 µM
350 µM	3.46	Cc1nc(N)ncc1-c1cccc(C(=O)O)c1	113 µM
310 µM	3.51	O=C(O)c1cccc(-c2ccc3[nH]ccc3c2)c1	400 µM
110 µM	3.94	O=C(O)c1cc(-c2ccc3ncccc3c2)cc(-c2ccc3ncccc3c2)c1	70 µM
170 µM	3.78	Cc1cccc(-c2cccc(C(=O)O)c2)c1	300 µM
60 µM	4.25	O=C(O)c1cccc(-c2ccc(NS(=O)(=O)c3ccccc3)cc2)c1	210 µM
450 µM	3.35	CC(=O)Nc1ccc(-c2cccc(C(=O)O)c2)cc1	290 µM
250 µM	3.6	COc1ccccc1-c1cccc(C(=O)O)c1	123 µM
900 µM	3.04	O=C(O)c1cccc(-c2cccc(CO)c2)c1	230 µM
60 µM	4.24	O=C(O)c1cccc(-c2cccc(-c3nnn[nH]3)c2)c1	70 µM

IC50 [1]	pIC50 [1]	SMILES	Kd [2]
170 µM	3.76	Nc1ccc(-c2cccc(C(=O)O)c2)cn1	130 µM
210 µM	3.69	COC(=O)c1ccccc1-c1cccc(C(=O)O)c1	200 µM
180 µM	3.73	NC(=O)c1ccc(-c2cccc(C(=O)O)c2)cc1	200 to 350 µM
470 µM	3.33	O=C(O)c1cccc(-c2ccc(O)cc2)c1	170 µM
240 µM	3.61	O=C(O)c1cccc(-c2ccc3cccnc3c2)c1	160 µM
230 µM	3.64	CC(=O)NCCc1cccc(-c2cccc(C(=O)O)c2)c1	170 µM
600 µM	3.22	NCc1cccc(-c2cccc(C(=O)O)c2)c1	800 µM
2.9 µM	5.54	CC(=O)Nc1cccc(-c2cc(C(=O)O)cc(-c3ccc4ncccc4c3)c2)c1	49 to 60 µM
48 µM	4.32	CC(=O)Nc1ccc(-c2cc(C(=O)O)cc(-c3ccc(NC(C)=O)cc3)c2)cc1	70 µM
400 µM	3.4	CSc1ccc(-c2cccc(C(=O)O)c2)cc1	1000 µM
1400 µM	2.85	NCc1ccc(-c2cccc(C(=O)O)c2)cc1	550 µM
370 µM	3.43	CS(=O)(=O)NCCc1cccc(-c2cccc(C(=O)O)c2)c1	200 µM
50 µM	4.3	O=C(O)c1cccc(-c2ccccc2O)c1	175 µM
360 µM	3.45	O=C(O)c1cccc(-c2ccc(F)cc2)c1	312 µM
800 µM	3.09	O=C(O)c1cccc(-c2cncs2)c1	900 µM
1000 µM	2.98	NCCc1ccc(-c2cccc(C(=O)O)c2)cc1	970 µM
380 µM	3.42	CC(=O)c1ccc(-c2cccc(C(=O)O)c2)cc1	280 µM
110 µM	3.96	CS(=O)(=O)NCc1cccc(-c2cccc(C(=O)O)c2)c1	110 µM
1300 µM	2.89	O=C(O)c1cccc(-c2cnc(-n3ccnc3)nc2)c1	1000 to 1160 µM
35 µM	4.45	CC(=O)Nc1cccc(-c2cccc(C(=O)O)c2)c1	100 µM
370 µM	3.43	CS(=O)(=O)Nc1ccc(-c2cccc(C(=O)O)c2)cc1	100 µM
390 µM	3.41	CN(C)c1ccc(-c2cccc(C(=O)O)c2)cc1	220 µM
120 µM	3.91	CS(=O)(=O)c1cccc(-c2cccc(C(=O)O)c2)c1	150 µM
130 µM	3.89	CC(=O)NCc1cccc(-c2cccc(C(=O)O)c2)c1	130 µM
450 µM	3.35	CS(=O)(=O)NCc1ccc(-c2cccc(C(=O)O)c2)cc1	240 µM
130 µM	3.88	O=C(O)c1cccc(-c2cccc(F)c2)c1	240 µM
35 µM	4.46	O=C(O)c1cccc(-c2ccccn2)c1	159 µM
